Experimental data as given in ChEMBL document CHEMBL4145582, “Cytotoxic and Antibacterial Eremophilane Sesquiterpenes from the Marine-Derived Fungus Cochliobolus lunatus SCSIO41401” (J Nat Prod, 2018).
Converted amounts (≈) assume the structure as drawn.

Tests used:
[1] = system: Escherichia coli; assay: Antimicrobial activity against Escherichia coli ATCC 25922 after 24 hrs by serial dilution method; assay type: functional; conditions: ATCC 25922, 24 h
Method in brief: (§1)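 Serial broth dilution in 96-well microtiter plates. Compounds and controls are dissolved in DMSO as stock. Bacteria are grown overnight at 37 °C, then diluted to 10^6 cfu/mL. E. coli and S. aureus are grown in Luria–Bertani broth. P. multocida and E. rhusiopathiae are grown in trypticase soy broth with 10% calf serum. Plates are incubated at 37 °C for 24 h and read at 630 nm.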

[2] = system: SGC-7901; assay: Cytotoxicity against human SGC7901 cells after 6 days by MTT assay; assay type: functional, cell-based; conditions: SGC-7901, 144 h
Method in brief: (§2)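 HepG-2 and SGC7901 cells; growth inhibition read by MTT method, with 5-fluorouracil as positive control.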

[3] = system: Staphylococcus aureus; assay: Antimicrobial activity against Staphylococcus aureus subsp. aureus Rosenbach ATCC 25923 after 24 hrs by serial dilution method; assay type: functional; conditions: Rosenbach ATCC 25923, 24 h; method in brief: as §1
[4] = system: HepG2; assay: Cytotoxicity against human HepG2 cells after 6 days by MTT assay; assay type: functional, cell-based; conditions: HepG2, 144 h; method in brief: as §2
[5] = system: Erysipelothrix rhusiopathiae; assay: Antimicrobial activity against Erysipelothrix rhusiopathiae ATCC 19414 after 24 hrs by serial dilution method; assay type: functional; conditions: ATCC 19414, 24 h; method in brief: as §1
[6] = system: OS-RC-2; assay: Cytotoxicity against human OS-RC2 cells after 72 hrs by CCK8 assay; assay type: functional, cell-based; conditions: OS-RC-2, 72 h
Method in brief: (§3)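 Renal cancer lines ACHN, 786-O and OS-RC-2; cell viability read by CCK-8 assay, with sorafenib as positive control.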

[7] = system: Pasteurella multocida; assay: Antimicrobial activity against Pasteurella multocida subsp. multocida ATCC 43137 after 24 hrs by serial dilution method; assay type: functional; conditions: ATCC 43137, 24 h; method in brief: as §1
[8] = system: ACHN; assay: Cytotoxicity against human ACHN cells after 72 hrs by CCK8 assay; assay type: functional, cell-based; method in brief: as §3
[9] = system: 786-0; assay: Cytotoxicity against human 786-O cells after 72 hrs by CCK8 assay; assay type: functional, cell-based; conditions: 786-0, 72 h; method in brief: as §3

Q: With `C=C(C=O)[C@]1(O)C[C@@]2(C)C(=CC1=O)C=C[C@H](OC(=O)/C=C/C(C)=C/[C@@H](C)CC)[C@@H]2C` as the compound, how does the MIC [1] read?
A: The MIC was greater than 100 µg/mL.

Q: And the IC50 [2]?
A: Its IC50 is 1400 nM.

Q: What about the MIC [3] of the same compound?
A: Its MIC is 1.5 µg/mL (≈ 3.64 µM).

Q: And the IC50 [4]?
A: Its IC50 is 1400 nM.

Q: And the MIC [5]?
A: The MIC was 13 µg/mL (≈ 31.5 µM).

Q: What about the IC50 [6] of the same compound?
A: Its IC50 is 3700 nM.

Q: What about the MIC [7] of the same compound?
A: Its MIC is 13 µg/mL (≈ 31.5 µM).

Q: What about the IC50 [8] of the same compound?
A: The IC50 was 4300 nM.

Q: What about the IC50 [9] of the same compound?
A: Its IC50 is 2500 nM.
